This is a sample that favours compounds with a hit; in the whole collection about 3.7% have one here.
KCNK3 inh – human KCNK3 channel inhibitors, primary screen, CHO cells, FluxOR thallium flux, B-score. FluxOR fluorescence; hits give low values. 340,000 compounds, 0.84% hits. B-score at 10 µM. AID 602410, 2012. Potassium channel subfamily K member 3 (Homo sapiens), O14649;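 active = B-score under library mean minus 4 SD, starting fluorescence ratio at most library mean plus 5 SD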;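 also: more negative B-score means stronger inhibition of thallium flux through KCNK3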
hERG protect – hERG rescue from dofetilide block, primary screen, cell-based, CHO-hERG, FluxOR thallium flux, dofetilide IC70; Voltage-gated inwardly rectifying potassium channel KCNH2 (Homo sapiens), Q12809; dofetilide IC70 present; activation (rescue from dofetilide block), less the hit threshold, % at 10 µM; 310,000 compounds, 0.51% hits;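 active = activation above the mean of controls blocked by dofetilide plus 5 SD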;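 also: thallium influx through hERG after potassium depolarization seen as dye fluorescence rise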
KCNK9 block – KCNK9 potassium channel inhibitors, primary screen, HEK293 cells, thallium flux; B-score at 10 µM; 310,000 compounds, 1.2% hits; Potassium channel subfamily K member 9 (Homo sapiens), Q9NPC2; AID 488922, 2010; FluxOR thallium flux fluorescence; hits give low values;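 active = ratio B-score over 3 SD below the library mean, with starting fluorescence within 5 SD of its mean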;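 also: negative B-score means less thallium flux so channel inhibition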
Kir21 block – inhibitors of mouse Kir2.1 inward-rectifier potassium channel; Inward rectifier potassium channel 2 (Mus musculus), P35561; AID 1672, 2009; 310,000 compounds, 0.85% hits; HEK293-Kir2.1, FluxOR thallium flux fluorescence; hits give low values; B-score at 10 µM;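 active = fluorescence ratio B-score at or below minus 3 SD of library scores, with starting-brightness B-score within 2 SD, cut at about -4.2 in these data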;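 also: channel flux triggered by added potassium and thallium sulfate stimulus; B-score of peak minus minimum fluorescence over baseline after thallium stimulus; more negative B-score means stronger Kir2.1 block with less thallium influx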
KCNQ1 act – potentiators or activators of KCNQ1 channel, primary screen, cell-based, thallium flux, high-throughput; Potassium voltage-gated channel subfamily KQT member 1 (Homo sapiens), P51787; CHO-K1 KCNQ1, thallium flux FluxOR fluorescence; hits give high values; B-score at 10 µM; 310,000 compounds, 0.35% hits;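 active = fluorescence ratio B-score, a plate-corrected score, at least three library SD, with initial intensity B-score within 5 SD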
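Material: CHO-K1 cells stably expressing KCNQ1. Medium: assay buffer for compound exposure, DMSO matched across wells. Reagent: K+/Tl+ depolarizing stimulus. Compound dosing: single-concentration screen. Times: 37 °C overnight plating, 90-min dark dye load, 20-min compound pretreatment. Technique: FluxOR Tl+ flux fluorescence.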
KCNQ1 inh – inhibitors of human KCNQ1 channel, primary screen, cell-based, thallium flux, high-throughput | 310,000 compounds, 1.3% hits | CHO-K1 KCNQ1, FluxOR thallium flux fluorescence; hits give high values | AID 2642, 2010 | Potassium voltage-gated channel subfamily KQT member 1 (Homo sapiens), P51787 | B-score at 10 µM;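 active = compounds whose thallium flux B-score, printed positive for inhibition, exceeds three library SD while starting fluorescence stays within three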;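 also: channel opened by potassium depolarization with thallium stimulus after 20 min compound exposure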
Numbers stand for hits; 0 = inactive; - = not tested or not shown.

SMILES	KCNK3 inh	hERG protect	KCNK9 block	Kir21 block	KCNQ1 act	KCNQ1 inh
O=C(O)c1ccc(/C=C/c2ccc3cccc(O)c3n2)cc1	0	0	0	0	0	0
NC(N)=Nc1nc(-c2ccccc2)c2cc(F)ccc2n1	0	0	0	0	0	0
C/C(=C/CCC(C)[C@H]1CC[C@@]2(C)C3=C(CC[C@]12C)[C@@]1(C)CCC(=O)C(C)(C)[C@@H]1CC3)C(=O)O (some centres undefined)	0	39	0	0	26	0
N#Cc1cccc(NC(=O)c2ccccc2C(=O)O)c1	0	0	0	0	0	0
Cc1ccc(C2C=C(c3ccccc3)Nc3ncnn32)cc1 (centres undefined)	0	0	0	0	0	0
COc1ccc(C(=O)CCS(=O)(=O)c2ccc(F)cc2)cc1OC	0	0	0	0	24	0
COC(=O)Nc1nn(-c2ccc(OC)cc2)c(=O)c(C#N)c1C	0	5.5	0	0	0	0
O=C(CNC1CCCCCC1)Nc1ccccc1N1CCCCC1	0	0	0	0	0	0
CCOc1cc(NC(=S)N2CCC(C(N)=O)CC2)c(C(=O)OC)cc1OCC	0	11	0	0	0	0
Cc1csc(NC(=O)CSc2nnc(Cn3c(=O)sc4ccccc43)n2-c2ccccc2)n1	0	-	-	-	-	-
O=C(/C=C/c1ccc(Cl)cc1)c1cccnc1	0	0	0	-7.9	0	0
Clc1ccccc1CSc1nncn1NC/C=C/c1ccccc1	0	0	0	-6.6	0	0
CCN(C[C@H]1N[C@@](Cc2ccccc2)(C(=O)OC)[C@H]2C(=O)N(C)C(=O)[C@@H]12)C(=O)COc1ccccc1	0	-	-	-	-	-
CC1C/C(=C/c2cccs2)C(=O)/C(=C/c2cccs2)C1 (centres undefined)	0	0	-7.36	0	0	0
COn1c(=O)c(-c2ccc(C)cc2)[n+]([O-])c2ccccc21	0	0	0	0	0	0
Cc1ccc(-n2c(=S)[nH]c3sc4c(c3c2=O)CCC4)cc1	0	0	0	0	8	0
CC(C)C(C)N(Cc1cccc(C(=O)O)c1)C(=O)c1ccc2ccccc2n1 (centres undefined)	0	0	0	0	0	0
O=C(O)CC(NC(=O)C1CCCCC1)c1cc([N+](=O)[O-])ccc1Cl (centres undefined)	0	0	0	0	0	12
O=C1CCN2C=Nc3cccc4ccc1c2c34	0	0	0	0	0	25
C=CCn1c(SCC(=O)c2ccc(Cl)cc2)nnc1-c1ccc2c(c1)OCO2	0	0	0	-5.42	0	0
Cc1ccc(NC(=O)CSc2ncn[nH]2)c([N+](=O)[O-])c1	0	-	-	-	-	-
COc1cccc(NC(=O)CN(C)C(=O)c2ccc(S(=O)(=O)Nc3ccccc3F)cc2)c1	0	-	-	-	-	-
Cc1ccc(CNC(=O)c2ccc(N3CCc4ccccc43)c([N+](=O)[O-])c2)cc1	0	0	0	-6.5	0	0
COC(=O)c1ccccc1NC(=O)COC(=O)c1ccccc1N=Nc1ccc(N(C)C)cc1	0	0	0	0	0	0
Cn1nc(C(F)(F)F)cc1-c1ccc(S(N)(=O)=O)s1	0	0	0	0	0	0
SMILES	KCNK3 inh	hERG protect	KCNK9 block	Kir21 block	KCNQ1 act	KCNQ1 inh
COc1ccc2nc(NCCO)[nH]c2c1	0	0	0	0	0	0
Cc1ccc(-n2ncc3c(SCc4cccnc4)ncnc32)c(C)c1	0	0	0	0	0	0
COc1ccccc1-c1nnc(SCC(=O)Nc2nc(-c3ccccc3)cs2)n1C	0	6.1	0	0	0	0
COc1ccccc1C1CC(c2ccco2)=NN1c1ccccc1 (centres undefined)	0	0	-7.6	0	0	0
CC(C)NC(=O)CSc1nc(Cc2cccs2)nc2ccccc12	0	0	0	-4.62	0	0
O=C(COC(=O)Cc1c(F)cccc1Cl)Nc1ccc2[nH]c(=O)[nH]c2c1	0	-	-	-	-	-
